Test results reported in ChEMBL document CHEMBL1138494, “Human glucagon receptor antagonists with thiazole cores. A novel series with superior pharmacokinetic properties” (J Med Chem, 2009).
pIC50: −log10 of the molar value. The source made the active and inactive calls. The calls are words filed in the database; no cut-off is given here.

What was measured:
[1] = molecular target: T1, Gastric inhibitory polypeptide receptor (Homo sapiens, UniProt P48546); assay: Displacement of [125I]porcine GIP from human recombinant GIPR receptor expressed in BHK cells by scintillation proximity assay; type: cell-based
T1 sequence (P48546 whole entry): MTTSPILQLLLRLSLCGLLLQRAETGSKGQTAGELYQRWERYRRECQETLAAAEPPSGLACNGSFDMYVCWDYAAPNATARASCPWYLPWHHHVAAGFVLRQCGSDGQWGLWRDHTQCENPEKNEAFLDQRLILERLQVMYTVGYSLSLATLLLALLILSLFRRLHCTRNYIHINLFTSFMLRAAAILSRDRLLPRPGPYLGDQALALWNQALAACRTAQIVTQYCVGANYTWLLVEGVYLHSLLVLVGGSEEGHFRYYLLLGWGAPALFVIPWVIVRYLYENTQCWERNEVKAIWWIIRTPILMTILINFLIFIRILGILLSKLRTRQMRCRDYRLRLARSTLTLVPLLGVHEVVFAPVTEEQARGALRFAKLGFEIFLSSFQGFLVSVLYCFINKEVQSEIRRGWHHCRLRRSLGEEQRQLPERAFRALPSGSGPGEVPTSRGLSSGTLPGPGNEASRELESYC

Glucagon receptor [2] = molecular target: T2, Glucagon receptor (Homo sapiens, UniProt P47871); assay: Displacement of [125I]porcine glucagon from human recombinant glucagon receptor expressed in BHK cells by scintillation proximity assay; type: cell-based
[3] = Oral bioavailability in fasted Sprague-Dawley rat at 3.16 mg/kg by HTLC-MS/MS analysis; type: ADME, organism-based; conditions: in vivo
Procedure, shortened: (§1)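 Separate intravenous and peroral dosing arms per compound, with plasma concentration followed against time. Oral bioavailability (F_po) is reported per compound together with the intravenous half-life and clearance. The dose used for each arm is listed per compound.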

Glucagon receptor [4] = molecular target: T2, Glucagon receptor; assay: Binding affinity to human recombinant glucagon receptor expressed in BHK cells by membrane filter assay; type: cell-based
[5] = molecular target: T1, Gastric inhibitory polypeptide receptor; assay: Binding affinity to human recombinant GIPR expressed in BHK cells by membrane filter assay; type: cell-based
[6] = Tmax in fasted Sprague-Dawley rat at 1.58 mg/kg, iv and 3.16 mg/kg, po; type: ADME, organism-based; conditions: in vivo
Procedure, shortened: (§2)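 Plasma concentration–time profiles were recorded after separate intravenous and peroral dosing at the per-compound doses listed. T_max is reported in min alongside C_max (ng/mL), intravenous half-life and clearance ((mL/min)/kg).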

Homo sapiens [7] = species on record: Homo sapiens; assay: Selectivity for human recombinant glucagon receptor over human GLP1R
[8] = Half life in fasted Sprague-Dawley rat plasma at 1.58 mg/kg, iv by HTLC-MS/MS analysis; type: ADME, organism-based; parameters: dose 1.58 mg/kg, route intravenous
Procedure, shortened: (§3)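 Rats were dosed intravenously and perorally in separate arms, and plasma concentration-time profiles were obtained. Half-life was taken from the iv arm. Clearance, oral bioavailability, Cmax and Tmax were derived from the profiles.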

[9] = Clearance in fasted Sprague-Dawley rat at 1.58 mg/kg, iv and 3.16 mg/kg, po; type: ADME, organism-based; conditions: in vivo; procedure, shortened: as §3
Homo sapiens [10] = species on record: Homo sapiens; assay: Selectivity ratio of IC50 for human recombinant glucagon receptor to IC50 for human recombinant GIPR
Procedure, shortened: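 Competition binding of compounds to recombinant human glucagon and GIP receptors on BHK cell membranes, run in parallel as a scintillation proximity assay and, for selected compounds, as a membrane filtration assay.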

[11] = Cmax in fasted Sprague-Dawley rat at 1.58 mg/kg, iv and 3.16 mg/kg, po; type: ADME, organism-based; conditions: in vivo; procedure, shortened: as §3
Hepatocyte [12] = assay: Inhibition of glucagon-stimulated glucose production in human primary hepatocytes preincubated for 10 mins before glucagon addition by NADH-linked hexokinase assay; type: functional, cell-based
Procedure, shortened: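 Cultured primary human hepatocytes were preincubated with compound for 10 min, then glycogenolysis was induced with 5 nM glucagon for 60 min. Glucose in the medium was measured against basal glycogenolysis. Albumin was present in the assay medium. IC50 was calculated from four experiments, mean ± SEM.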

[13] = Clearance in fasted Beagle dog at 0.25 mg/kg, iv and 0.5 mg/kg, po; type: ADME, organism-based, Canis lupus familiaris; conditions: in vivo
Procedure, shortened: (§4)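 Dogs were dosed at 0.25 mg/kg iv and 0.5 mg/kg po, and plasma concentration was followed over time. Half-life came from the iv arm; clearance, Cmax and Tmax were also derived.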

[14] = Tmax in fasted Beagle dog at 0.25 mg/kg, iv and 0.5 mg/kg, po; type: ADME, organism-based, Canis lupus familiaris; conditions: in vivo; procedure, shortened: as §2
[15] = Oral bioavailability in fasted Sprague-Dawley rat at 3.20 mg/kg by HTLC-MS/MS analysis; type: ADME, organism-based; conditions: in vivo, 3.2 mg/kg; procedure, shortened: as §1
[16] = Tmax in fasted Sprague-Dawley rat at 1.59 mg/kg, iv and 3.20 mg/kg, po by HTLC-MS/MS analysis; type: ADME, organism-based; conditions: in vivo, 3.2 mg/kg; procedure, shortened: as §2
[17] = Binding affinity to glucagon receptor in pig liver membrane by membrane filter assay; type: cell membranes, Sus scrofa
[18] = Clearance in fasted Sprague-Dawley rat at 1.59 mg/kg, iv and 3.20 mg/kg, po by HTLC-MS/MS analysis; type: ADME, organism-based; conditions: in vivo; procedure, shortened: as §3
Glucagon receptor [19] = molecular target: Glucagon receptor (Mus musculus, UniProt Q61606); assay: Binding affinity to glucagon receptor in mouse liver membrane by membrane filter assay; type: cell membranes
[20] = Half life in fasted Sprague-Dawley rat plasma at 1.59 mg/kg, iv by HTLC-MS/MS analysis; type: ADME, organism-based; parameters: dose 1.59 mg/kg, route intravenous; procedure, shortened: as §3
[21] = Binding affinity to glucagon receptor in dog liver membrane by membrane filter assay; type: cell membranes, Canis lupus familiaris
[22] = Binding affinity to glucagon receptor in monkey liver membrane by membrane filter assay; type: cell membranes, Macaca mulatta
[23] = Cmax in fasted Sprague-Dawley rat at 1.59 mg/kg, iv and 3.20 mg/kg, po by HTLC-MS/MS analysis; type: ADME, organism-based; conditions: in vivo, 3.2 mg/kg; procedure, shortened: as §3
[24] = Cmax in fasted Beagle dog at 0.25 mg/kg, iv and 0.5 mg/kg, po; type: ADME, organism-based, Canis lupus familiaris; conditions: in vivo; procedure, shortened: as §4
[25] = Binding affinity to glucagon receptor in rabbit liver membrane by membrane filter assay; type: cell membranes, Oryctolagus cuniculus
Glucagon receptor [26] = molecular target: Glucagon receptor (Rattus norvegicus, UniProt P30082); assay: Binding affinity to glucagon receptor in rat liver membrane by membrane filter assay; type: cell membranes
Hepatocyte [27] = assay: Inhibition of glucagon-stimulated glucose production in rat primary hepatocytes; type: functional, cell-based
[28] = Half life in fasted Beagle dog at 0.25 mg/kg, iv; type: ADME, organism-based, Canis lupus familiaris; parameters: dose 0.25 mg/kg, route intravenous; conditions: in vivo; procedure, shortened: as §4
[29] = Oral bioavailability in fasted Beagle dog at 0.5 mg/kg; type: ADME, organism-based, Canis lupus familiaris; conditions: in vivo; procedure, shortened: as §1
[30] = Oral bioavailability in fasted Sprague-Dawley rat at 2.1 mg/kg by HTLC-MS/MS analysis; type: ADME, organism-based; conditions: in vivo; procedure, shortened: as §1
[31] = Tmax in fasted Sprague-Dawley rat at 1.1 mg/kg, iv and 2.1 mg/kg, po by HTLC-MS/MS analysis; type: ADME, organism-based; conditions: in vivo; procedure, shortened: as §2
[32] = Half life in fasted Sprague-Dawley rat plasma at 1.1 mg/kg, iv by HTLC-MS/MS analysis; type: ADME, organism-based; parameters: dose 1.1 mg/kg, route intravenous; procedure, shortened: as §3
[33] = Clearance in fasted Sprague-Dawley rat at 1.1 mg/kg, iv and 2.1 mg/kg, po by HTLC-MS/MS analysis; type: ADME, organism-based; conditions: in vivo; procedure, shortened: as §3
[34] = Cmax in fasted Sprague-Dawley rat at 1.1 mg/kg, iv and 2.1 mg/kg, po by HTLC-MS/MS analysis; type: ADME, organism-based; conditions: in vivo; procedure, shortened: as §3
[35] = Cmax in fasted Sprague-Dawley rat at 1.49 mg/kg, iv and 3.19 mg/kg, po; type: ADME, organism-based; conditions: in vivo; procedure, shortened: as §3
[36] = Half life in fasted Sprague-Dawley rat plasma at 1.49 mg/kg, iv by HTLC-MS/MS analysis; type: ADME, organism-based; parameters: dose 1.49 mg/kg, route intravenous; procedure, shortened: as §3
[37] = Tmax in fasted Sprague-Dawley rat at 1.49 mg/kg, iv and 3.19 mg/kg, po; type: ADME, organism-based; conditions: in vivo; procedure, shortened: as §2
[38] = Oral bioavailability in fasted Sprague-Dawley rat at 3.19 mg/kg by HTLC-MS/MS analysis; type: ADME, organism-based; conditions: in vivo; procedure, shortened: as §1
[39] = Clearance in fasted Sprague-Dawley rat at 1.49 mg/kg, iv and 3.19 mg/kg, po; type: ADME, organism-based; conditions: in vivo; procedure, shortened: as §3

T2 sequence (P47871 whole entry): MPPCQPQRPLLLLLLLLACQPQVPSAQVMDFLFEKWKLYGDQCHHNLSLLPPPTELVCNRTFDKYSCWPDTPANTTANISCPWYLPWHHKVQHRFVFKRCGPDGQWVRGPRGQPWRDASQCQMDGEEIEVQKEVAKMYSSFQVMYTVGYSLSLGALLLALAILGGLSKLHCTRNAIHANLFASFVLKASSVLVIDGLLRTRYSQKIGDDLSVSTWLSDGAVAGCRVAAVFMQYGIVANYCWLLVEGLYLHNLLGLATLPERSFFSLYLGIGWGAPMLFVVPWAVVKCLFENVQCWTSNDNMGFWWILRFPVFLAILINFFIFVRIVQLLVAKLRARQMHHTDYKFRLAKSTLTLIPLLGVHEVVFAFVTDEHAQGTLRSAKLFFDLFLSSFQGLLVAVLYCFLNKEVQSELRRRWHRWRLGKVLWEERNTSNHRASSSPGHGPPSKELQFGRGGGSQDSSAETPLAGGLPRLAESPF
Chain of Glucagon receptor (Rattus norvegicus, UniProt P30082) (P30082 whole entry): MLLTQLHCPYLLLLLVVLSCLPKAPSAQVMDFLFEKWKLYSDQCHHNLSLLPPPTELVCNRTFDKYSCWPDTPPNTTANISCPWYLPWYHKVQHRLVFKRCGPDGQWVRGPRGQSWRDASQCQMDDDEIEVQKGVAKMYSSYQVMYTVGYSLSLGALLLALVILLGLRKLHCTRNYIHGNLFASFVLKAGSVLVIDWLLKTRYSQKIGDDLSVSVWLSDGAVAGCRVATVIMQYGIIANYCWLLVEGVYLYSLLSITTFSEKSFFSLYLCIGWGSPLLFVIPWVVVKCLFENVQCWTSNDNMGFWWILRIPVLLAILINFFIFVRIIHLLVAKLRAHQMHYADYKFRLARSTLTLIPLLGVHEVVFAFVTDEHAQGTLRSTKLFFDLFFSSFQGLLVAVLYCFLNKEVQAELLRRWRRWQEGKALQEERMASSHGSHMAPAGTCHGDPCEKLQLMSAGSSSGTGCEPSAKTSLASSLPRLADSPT
Chain of Glucagon receptor (Mus musculus, UniProt Q61606) (Q61606 whole entry): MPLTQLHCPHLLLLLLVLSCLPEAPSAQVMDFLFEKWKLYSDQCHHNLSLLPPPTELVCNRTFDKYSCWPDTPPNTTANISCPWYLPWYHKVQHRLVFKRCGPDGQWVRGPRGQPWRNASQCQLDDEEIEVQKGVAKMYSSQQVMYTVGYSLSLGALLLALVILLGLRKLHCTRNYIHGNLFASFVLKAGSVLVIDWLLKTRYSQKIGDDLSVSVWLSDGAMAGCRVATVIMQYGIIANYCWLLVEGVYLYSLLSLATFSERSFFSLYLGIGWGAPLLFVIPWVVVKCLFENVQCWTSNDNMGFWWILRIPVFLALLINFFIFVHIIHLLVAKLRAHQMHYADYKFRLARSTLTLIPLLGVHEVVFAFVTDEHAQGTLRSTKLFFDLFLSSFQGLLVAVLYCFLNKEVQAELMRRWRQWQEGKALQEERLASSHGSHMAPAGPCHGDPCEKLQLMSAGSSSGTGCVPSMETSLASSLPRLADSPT

SMILES	pIC50 [1]	pIC50 (Glucagon receptor [2])	pIC50 (Glucagon receptor [4])	pIC50 [5]	fold change (FC) (Homo sapiens [7])	fold change (FC) (Homo sapiens [10])	pIC50 (Hepatocyte [12])	clearance [13]	Tmax [14]	pIC50 [17]	pIC50 (Glucagon receptor [19])	pIC50 [21]	pIC50 [22]	Cmax [24]	pIC50 (Glucagon receptor [26])	inhibition (Hepatocyte [27])	half-life [28]	bioavailability [29]	other results
O=C(O)CCNC(=O)c1ccc(CC(c2ccc(Cl)cc2)c2nc(-c3ccc(C(F)(F)F)cc3)cs2)cc1 (centres undefined)	6.42	7.02	7.42	6.68	> 50	5	–	–	–	–	–	–	–	–	–	–	–	–	bioavailability [3]: 52%; Tmax [6]: 0.5 h; half-life [8]: 0.4 h; clearance [9]: 28 mL/min/kg; Cmax [11]: 117 ng/mL
O=C(O)CCNC(=O)c1ccc(CN(c2ccc(Cl)cc2)c2nc(-c3ccc(OC(F)(F)F)cc3)cs2)cc1	6.06	7.09	7.28	6.34	> 50	5	5.55	4.64 mL/min/kg	1.5 h	5.24	6.38	7.11	7.22	554 ng/mL	5.77	inactive	1.1 h	71%	bioavailability [15]: 16%; Tmax [16]: 1 h; clearance [18]: 6 mL/min/kg; half-life [20]: 1.52 h; Cmax [23]: 521 ng/mL; pIC50 [25]: 5.92
O=C(O)CCNC(=O)c1ccc(CN(c2ccc3c(c2)Cc2ccccc2-3)c2nc(-c3ccc(OC(F)(F)F)cc3)cs2)cc1	6.31	7.30	7.23	6.54	> 50	5	6.15	–	–	–	6.66	–	7.21	–	5.74	inactive	–	–	bioavailability [30]: 12%; Tmax [31]: 5 h; half-life [32]: 2.47 h; clearance [33]: 5 mL/min/kg; Cmax [34]: 471 ng/mL
O=C(O)CCNC(=O)c1ccc(CN(c2ccc(OC(F)(F)F)cc2)c2nc(-c3ccc(C(F)(F)F)cc3)cs2)cc1	6.08	7.04	7.29	6.32	> 50	5	5.44	0.78 mL/min/kg	1.47 h	5.28	6.26	7.02	7.14	1000 ng/mL	5.70	inactive	3.92 h	55%	Cmax [35]: 638 ng/mL; half-life [36]: 7.57 h; Tmax [37]: > 6 h; bioavailability [38]: 29%; clearance [39]: 2 mL/min/kg
